The values that follow come from ChEMBL document CHEMBL1125075, “Synthesis of a new class of 2,3-dihydro-2-oxo-1H-benzimidazole-1-carboxylic acid derivatives as highly potent 5-HT3 receptor antagonists” (J Med Chem, 1990).

The target of assay [1] is T1, Serotonin 3 (5-HT3) receptor (Rattus norvegicus, UniProt P35563+Q9JJ16).
T1 sequence (P35563 whole entry): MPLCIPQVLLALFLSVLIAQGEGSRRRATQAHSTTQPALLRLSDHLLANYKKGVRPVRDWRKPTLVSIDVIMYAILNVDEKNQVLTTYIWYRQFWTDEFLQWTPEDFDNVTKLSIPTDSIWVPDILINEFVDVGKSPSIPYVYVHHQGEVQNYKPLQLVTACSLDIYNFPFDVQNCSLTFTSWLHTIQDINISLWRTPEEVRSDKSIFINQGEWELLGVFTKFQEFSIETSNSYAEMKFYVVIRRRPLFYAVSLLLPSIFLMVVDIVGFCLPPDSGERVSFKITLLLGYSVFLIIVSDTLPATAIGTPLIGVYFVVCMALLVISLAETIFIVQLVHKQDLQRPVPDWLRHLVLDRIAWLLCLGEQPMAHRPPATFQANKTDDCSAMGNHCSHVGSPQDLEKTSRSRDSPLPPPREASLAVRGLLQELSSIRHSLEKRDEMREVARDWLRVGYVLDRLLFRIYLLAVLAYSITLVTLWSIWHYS
T1 sequence (Q9JJ16 whole entry): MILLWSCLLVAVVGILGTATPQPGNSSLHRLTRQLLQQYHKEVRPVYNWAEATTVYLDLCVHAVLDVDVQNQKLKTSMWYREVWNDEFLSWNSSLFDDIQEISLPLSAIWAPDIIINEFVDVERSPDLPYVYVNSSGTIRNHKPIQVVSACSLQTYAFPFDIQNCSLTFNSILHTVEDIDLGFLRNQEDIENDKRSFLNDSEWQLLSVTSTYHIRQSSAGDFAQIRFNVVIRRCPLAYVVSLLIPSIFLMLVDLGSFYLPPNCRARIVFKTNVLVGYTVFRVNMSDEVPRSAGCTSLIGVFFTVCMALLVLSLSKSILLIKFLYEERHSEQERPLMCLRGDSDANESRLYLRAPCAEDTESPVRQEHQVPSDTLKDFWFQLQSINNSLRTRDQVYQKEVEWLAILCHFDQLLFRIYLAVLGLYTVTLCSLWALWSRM
The assay is described as follows: Concentration that inhibits the binding of radioligand, [3H]-ICS 205930, to 5-hydroxytryptamine 3 receptor from rat cortex. The gist of the method:
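Rat cerebral cortex P2 fraction homogenised in 50 mM Tris·HCl pH 7.4 with 0.1% ascorbate, 4 mM CaCl2 and 10 μM pargyline, about 500 μg/mL protein. Incubated with 0.5–2.0 nM [3H]ICS 205930 (82.7 Ci/mmol) and a range of test concentrations, 30 °C for 30 min. Nonspecific binding with 10 μM reference antagonist; GF/B filtration; triplicate; Ki by computer fit.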

Assay [2] deals with Rattus norvegicus. The assay is described as follows: Effective dose that causes 50% reduction of serotonin effect in rats intravenously. Type of assay: functional. The method, boiled down: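 Rat 5-HT-induced von Bezold-Jarisch reflex. ED50 is the antagonist dose giving 50% reduction of the serotonin effect, calculated by linear regression. Means with 95% confidence limits.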

Setting [3] is: Rattus norvegicus, iv, read-out: ED50.

pKi: −log10 of the molar value.

As to `CN1C2CCC1CC(OC(=O)n1c(=O)n(C)c3ccccc31)C2` (configuration not stated), the pKi in assay [1] is 7.92. Moreover, the ED50 in assay [2] (setting [3]) turned out to be 0.038 µmol/kg.

In the case of `CN1[C@@H]2CC[C@H]1C[C@@H](OC(=O)c1cc(Cl)cc(Cl)c1)C2` [BEMESETRON], the pKi in assay [1] was 7.61. The ED50 in assay [2] (setting [3]) worked out at 0.195 µmol/kg.

Regarding `O=C(NC1CCN2CCCC1C2)n1c(=O)[nH]c2ccccc21` (configuration not stated), the pKi in assay [1] is 7.69. Further, the ED50 in assay [2] (setting [3]) was 0.289 µmol/kg.

As to `CN1C2CCC1CC(NC(=O)n1c(=O)[nH]c3ccccc31)C2.Cl` (configuration not stated), the negative-log Ki (pKi) in assay [1] was < 6.00. For the same compound, in assay [2], the ED50 is >3000 nM/kg.

As to `Cc1ccc2c(c1)[nH]c(=O)n2C(=O)OC1CC2CCC(C1)N2C` (configuration not stated), in assay [1], the pKi was < 6.00. Also, in assay [2] (setting [3]), the ED50 is > 3 µmol/kg.

As to `Cc1cc2[nH]c(=O)n(C(=O)OC3CC4CCC(C3)N4C)c2cc1C` (configuration not stated), the pKi in assay [1] was < 6.00. Further, the ED50 in assay [2] (setting [3]) is > 3 µmol/kg.

Consider `CN1C2CCC1CC(OC(=O)n1c(=O)[nH]c3cc(C(F)(F)F)ccc31)C2` (configuration not stated), for which the pKi in assay [1] is < 6.00. Moreover, the ED50 in assay [2] (setting [3]) is > 3 µmol/kg.

For the compound `CN1C2CCC1CC(OC(=O)n1c(=O)[nH]c3cc(F)ccc31)C2` (configuration not stated), the pKi in assay [1] was 7.58. In addition, in assay [2] (setting [3]), the ED50 amounted to 0.204 µmol/kg.

`CN1CC2CCC1CC2OC(=O)n1c(=O)[nH]c2ccccc21.O=C(O)CC(O)(CC(=O)O)C(=O)O` (configuration not stated) displayed an ED50 in assay [2] of 18.9 nM/kg.

Regarding `O=C(OC1CN2CCC1CC2)n1c(=O)[nH]c2ccccc21` (configuration not stated), the pKi in assay [1] was 7.79. Also, the ED50 in assay [2] (setting [3]) amounted to 0.8 µmol/kg.

In assay [1], `Cc1cccc2c1[nH]c(=O)n2C(=O)OC1CC2CCC(C1)N2C` (configuration not stated) had a pKi of 8.10. Moreover, the ED50 in assay [2] (setting [3]) is 0.0301 µmol/kg.

In assay [1], `CN1[C@@H]2CC[C@H]1C[C@@H](OC(=O)c1c[nH]c3ccccc13)C2` [TROPISETRON] showed a pKi of 8.77. Also, the ED50 in assay [2] (setting [3]) is 0.0021 µmol/kg.

Compound `CN1C2CCCC1CC(NC(=O)n1c(=O)[nH]c3ccccc31)C2.Cl` (configuration not stated) had a pKi in assay [1] of 8.82. Moreover, in assay [2], the ED50 worked out at 1.1 nM/kg.

In the case of `COc1ccc2[nH]c(=O)n(C(=O)OC3CC4CCC(C3)N4C)c2c1` (configuration not stated), the pKi in assay [1] is < 6.00.

For the compound `CC(=O)c1ccc2[nH]c(=O)n(C(=O)OC3CC4CCC(C3)N4C)c2c1` (configuration not stated), the pKi in assay [1] was < 6.00. For the same compound, the ED50 in assay [2] (setting [3]) is > 3 µmol/kg.

`CN1C2CCC1CC(NC(=O)n1c(=O)n(C)c3ccccc31)C2` (configuration not stated): the pKi in assay [1] is 8.77. Further, in assay [2] (setting [3]), the ED50 was 0.0054 µmol/kg.

Take `CN1C2CCC1CC(OC(=O)n1c(=O)[nH]c3ccccc31)C2.Cl` (configuration not stated): in assay [1], the pKi is < 6.00. The compound also yielded an ED50 in assay [2] of 3982 nM/kg.

In assay [1], `CN1C2CCCC1CC(NC(=O)n1c(=O)[nH]c3ccccc31)C2` (configuration not stated) had a pKi of 6.89. The same compound came in with an ED50 in assay [2] of 905 nM/kg.

For `CC1CC(OC(=O)n2c(=O)[nH]c3ccccc32)CC(C)N1C` (configuration not stated), the pKi in assay [1] was < 6.00. Besides, the ED50 in assay [2] (setting [3]) was > 3 µmol/kg.

On to `O=C(OC12CCN(CC1)CC2)n1c(=O)[nH]c2ccccc21`, for which the pKi in assay [1] was < 6.00. Besides, the ED50 in assay [2] (setting [3]) was > 3 µmol/kg.

For the compound `CN1C2CCCC1CC(OC(=O)n1c(=O)[nH]c3ccccc31)C2.O=C(O)CC(O)(CC(=O)O)C(=O)O` (configuration not stated), the pKi in assay [1] was < 6.00. In addition, in assay [2], the ED50 was >3000 nM/kg.

In assay [1], `CN1C2CCC1CC(OC(=O)n1c(=O)[nH]c3ccccc31)C2` (configuration not stated) gave a pKi of 7.67. In assay [2], this compound had an ED50 of 17.9 nM/kg.

`CCn1c(=O)n(C(=O)OC2CC3CCC(C2)N3C)c2ccccc21` (configuration not stated) showed a pKi in assay [1] of 7.74. Further, the ED50 in assay [2] (setting [3]) amounted to 0.0097 µmol/kg.

`O=C(NC1CN2CCC1CC2)n1c(=O)[nH]c2ccccc21` (configuration not stated) had a pKi in assay [1] of 8.68. Further, the ED50 in assay [2] (setting [3]) amounted to 0.0035 µmol/kg.

Take `CN1C2CCC1C(OC(=O)n1c(=O)[nH]c3ccccc31)C2` (configuration not stated): in assay [1], the pKi is < 6.00. Moreover, the ED50 in assay [2] (setting [3]) is > 3 µmol/kg.

Consider `O=C(NC1CC2CCC(C1)N2Cc1ccccc1)n1c(=O)[nH]c2ccccc21` (configuration not stated), for which the pKi in assay [1] was < 6.00. Besides, the ED50 in assay [2] (setting [3]) is > 3 µmol/kg.

For `Cc1cccc2[nH]c(=O)n(C(=O)OC3CC4CCC(C3)N4C)c12` (configuration not stated), the pKi in assay [1] is 6.51. Moreover, the ED50 in assay [2] (setting [3]) is > 3 µmol/kg.

`CN(C(=O)n1c(=O)[nH]c2ccccc21)C1CC2CCCC(C1)N2C` (configuration not stated): the pKi in assay [1] was < 6.00. In addition, in assay [2] (setting [3]), the ED50 was > 3 µmol/kg.

For `CN1C2CCC1CC(NC(=O)n1c(=O)[nH]c3ccccc31)C2` (configuration not stated), in assay [1], the pKi was 8.43. The ED50 in assay [2] was 1 nM/kg.

On to `CN1CC2CCC1CC2OC(=O)n1c(=O)[nH]c2ccccc21.Cl` (configuration not stated), for which the pKi in assay [1] was < 6.00. For the same compound, the ED50 in assay [2] is >3000 nM/kg.

For `CN1CCC(OC(=O)n2c(=O)[nH]c3ccccc32)CC1`, the pKi in assay [1] is < 6.00. The ED50 in assay [2] (setting [3]) was > 3 µmol/kg.

In the case of `COc1ccc2c(c1)[nH]c(=O)n2C(=O)OC1CC2CCC(C1)N2C` (configuration not stated), the pKi in assay [1] is < 6.00. Besides, the ED50 in assay [2] (setting [3]) is > 3 µmol/kg.

Turning to `C[N+]1(C)C2CCC1CC(OC(=O)n1c(=O)[nH]c3ccccc31)C2` (configuration not stated), the pKi in assay [1] is 7.47. In assay [2] (setting [3]), the ED50 worked out at 0.0093 µmol/kg.

In assay [1], `CCn1c(=O)n(C(=O)NC2CC3CCC(C2)N3C)c2ccccc21` (configuration not stated) showed a pKi of 8.64. The ED50 in assay [2] (setting [3]) is 0.0051 µmol/kg.

`CN1C2CCC1CC(OC(=O)n1c(=O)[nH]c3ccc(F)cc31)C2` (configuration not stated) gave a pKi in assay [1] of 7.47. Moreover, the ED50 in assay [2] (setting [3]) was found to be 0.062 µmol/kg.

Take `CN1C2CCC1CC(OC(=O)n1c(=O)[nH]c3cc(Cl)ccc31)C2` (configuration not stated): the pKi in assay [1] was < 6.00. In addition, the ED50 in assay [2] (setting [3]) is > 3 µmol/kg.

In the case of `CN1CCC(NC(=O)n2c(=O)[nH]c3ccccc32)CC1`, the pKi in assay [1] is 6.36. The ED50 in assay [2] (setting [3]) came to 1.52 µmol/kg.

On to `CN1C2CCCC1CC(NC(=O)n1c(=O)n(C)c3ccccc31)C2` (configuration not stated), for which the pKi in assay [1] is 9.05. For the same compound, the ED50 in assay [2] (setting [3]) was determined as 0.0015 µmol/kg.

`CCN1C2CCC1CC(OC(=O)n1c(=O)[nH]c3ccccc31)C2` (configuration not stated): the pKi in assay [1] was < 6.00. In addition, in assay [2] (setting [3]), the ED50 was > 3 µmol/kg.

In assay [1], `CN1C2CCCC1CC(OC(=O)n1c(=O)[nH]c3ccccc31)C2.Cl` (configuration not stated) gave a pKi of 8.66. For the same compound, the ED50 in assay [2] is 10.8 nM/kg.

`O=C(OC1CCNCC1)n1c(=O)[nH]c2ccccc21` showed a pKi in assay [1] of 7.14. In addition, in assay [2] (setting [3]), the ED50 is 0.487 µmol/kg.

Regarding `O=C(OC1CC2CCC(C1)N2Cc1ccccc1)n1c(=O)[nH]c2ccccc21` (configuration not stated), the pKi in assay [1] was < 6.00. For the same compound, in assay [2] (setting [3]), the ED50 is > 3 µmol/kg.
